Reference: ChEMBL document CHEMBL5647691, “CDKN2A/p16 Loss Implicates CDK4 as a Therapeutic Target in Imatinib-Resistant Dermatofibrosarcoma Protuberans” (Mol Cancer Ther, 2015)
Calls of active or inactive are those of the source. The calls are words filed in the database; no cut-off is given here.

What was measured:
[1] = Antiproliferative activity against human Imatinib-resistant DFSP105 cells assessed as cell growth inhibition incubated for 48 hrs by BrdU cell proliferation assay; type: functional
In short: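 DFSP105 cells (IMDM, 15% FBS, passages 10-30) seeded at 2500/well; drug added in fresh medium 24 h after plating, 48 h exposure, BrdU added for final 24 h. Proliferation read by BrdU chemiluminescent ELISA; GI50 = 50% growth inhibition concentration.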

[2] = system: Imatinib-resistant DFSP105 cell; test: Antitumor activity against human Imatinib-resistant DFSP105 cells xenografted in athymic nude mouse assessed as tumor growth inhibition by measuring tumor size at 75 mg/kg,po daily for 5 weeks; type: functional, organism-based
In short: (§1)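 S.c. DFSP105 xenografts (2 million cells in Matrigel) in athymic nude mice, treated after ~5 weeks establishment with daily gavage: imatinib 75 mg/kg in water or PD-0332991 150 mg/kg in HCl/Cremophor EL/PEG 300/acetate pH 4.6 vehicle, versus untreated, for 5 weeks. Tumor volume and body weight monitored weekly; mean ± SE.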

[3] = system: Imatinib-resistant DFSP105 cell; test: Antitumor activity against human Imatinib-resistant DFSP105 cells xenografted in athymic nude mouse assessed as tumor cell density at 75 mg/kg,po daily for 5 weeks by immunohistochemistry analysis; type: functional, organism-based
In short: (§2)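 Athymic nude mice given 2 million DFSP105 cells s.c. in Matrigel; after ~5 weeks tumor establishment, daily gavage (imatinib 75 mg/kg in water; PD-0332991 150 mg/kg in HCl/Cremophor EL/PEG 300/acetate pH 4.6 vehicle) for 5 weeks. BrdU i.p. 2 h before CO2 euthanasia; resected tumors examined histologically for cell density and BrdU-positive nuclei.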

[4] = Toxicity in athymic nude mouse xenografted with human Imatinib-resistant DFSP105 cells assessed as body weight loss at 75 mg/kg,po daily for 5 weeks; type: organism-based; details: in vivo, 840 h; in short: as §1
[5] = biological target: Platelet-derived growth factor receptor beta (Homo sapiens) (UniProt P09619); details: Imatinib-resistant DFSP105 cell, dose 500.0 nM
[6] = biological target: T1, Retinoblastoma-associated protein (Homo sapiens) (UniProt P06400); test: Inhibition of RB1 phosphorylation at S795 residue in human Imatinib-resistant DFSP105 cells at […] incubated for 24 hrs by Western blot analysis; type: cell-based; details: Imatinib-resistant DFSP105 cell
T1 sequence (whole entry): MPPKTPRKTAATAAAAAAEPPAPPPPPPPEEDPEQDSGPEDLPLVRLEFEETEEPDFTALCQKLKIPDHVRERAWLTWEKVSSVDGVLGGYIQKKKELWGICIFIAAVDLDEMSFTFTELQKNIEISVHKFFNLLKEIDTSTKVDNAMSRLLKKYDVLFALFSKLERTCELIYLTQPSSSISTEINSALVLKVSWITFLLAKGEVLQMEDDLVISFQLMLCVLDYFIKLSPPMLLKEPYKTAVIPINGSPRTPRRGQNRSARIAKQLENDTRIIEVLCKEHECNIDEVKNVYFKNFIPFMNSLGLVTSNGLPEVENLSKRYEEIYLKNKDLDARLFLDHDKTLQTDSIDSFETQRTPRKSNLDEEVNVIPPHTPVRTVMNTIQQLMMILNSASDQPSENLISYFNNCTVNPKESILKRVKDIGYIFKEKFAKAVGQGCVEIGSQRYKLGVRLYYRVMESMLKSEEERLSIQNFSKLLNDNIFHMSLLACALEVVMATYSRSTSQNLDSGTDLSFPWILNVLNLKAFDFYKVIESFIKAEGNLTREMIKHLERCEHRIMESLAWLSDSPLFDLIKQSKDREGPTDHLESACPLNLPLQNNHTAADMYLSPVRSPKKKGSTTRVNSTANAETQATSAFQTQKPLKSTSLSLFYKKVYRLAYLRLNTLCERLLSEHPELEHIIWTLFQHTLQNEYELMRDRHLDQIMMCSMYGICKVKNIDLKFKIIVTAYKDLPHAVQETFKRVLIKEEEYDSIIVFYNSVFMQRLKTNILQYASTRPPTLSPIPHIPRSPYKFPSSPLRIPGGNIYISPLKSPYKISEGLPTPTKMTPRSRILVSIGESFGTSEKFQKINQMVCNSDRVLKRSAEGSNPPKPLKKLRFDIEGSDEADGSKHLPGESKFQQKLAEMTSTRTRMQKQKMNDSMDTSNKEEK
In short: (§3)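 DFSP105 cells treated 24 h with CDK4/6 inhibitor over a dose series; whole-cell lysates cleared 14,000 rpm 30 min 4°C, protein by Bradford, then immunoblotting for phospho-RB1 and cyclin A.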

[7] = biological target: T1, Retinoblastoma-associated protein (Homo sapiens); test: Inhibition of RB1 phosphorylation at S807 residue in human Imatinib-resistant DFSP105 cells at […] incubated for 24 hrs by Western blot analysis; type: cell-based; details: Imatinib-resistant DFSP105 cell; in short: as §3
[8] = biological target: T1, Retinoblastoma-associated protein (Homo sapiens); test: Inhibition of RB1 phosphorylation at S811 residue in human Imatinib-resistant DFSP105 cells at […] incubated for 24 hrs by Western blot analysis; type: cell-based; details: Imatinib-resistant DFSP105 cell; in short: as §3
[9] = system: Imatinib-resistant DFSP105 cell; test: Antiproliferative activity against human Imatinib-resistant DFSP105 cells assessed as decrease in Cyclin A expression at […] incubated for 24 hrs by Western blot analysis; type: functional, cell-based; in short: as §3
[10] = system: Imatinib-resistant DFSP105 cell; test: Antitumor activity against human Imatinib-resistant DFSP105 cells xenografted in athymic nude mouse assessed as tumor growth inhibition by measuring tumor size at 150 mg/kg,po daily for 5 weeks; type: functional, organism-based; in short: as §1
[11] = system: Imatinib-resistant DFSP105 cell; test: Antitumor activity against human Imatinib-resistant DFSP105 cells xenografted in athymic nude mouse assessed as decrease in RB1 phosphorylation at S795 residue in tumor at 150 mg/kg,po daily for 5 weeks by Western blot analysis; type: functional, organism-based
In short: (§4)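 Nude mice bearing s.c. DFSP105 xenografts (2 million cells in Matrigel, ~5 weeks to establish) dosed daily by gavage at 150 mg/kg in HCl/Cremophor EL/PEG 300/acetate pH 4.6 vehicle for 5 weeks; tumor lysates (homogenized in ice-cold buffer with protease inhibitors) immunoblotted for phospho-RB1.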

[12] = system: Imatinib-resistant DFSP105 cell; test: Antitumor activity against human Imatinib-resistant DFSP105 cells xenografted in athymic nude mouse assessed as decrease in RB1 phosphorylation at S807 residue in tumor at 150 mg/kg,po daily for 5 weeks by Western blot analysis; type: functional, organism-based; in short: as §4
[13] = system: Imatinib-resistant DFSP105 cell; test: Antitumor activity against human Imatinib-resistant DFSP105 cells xenografted in athymic nude mouse assessed as tumor cell density at 150 mg/kg,po daily for 5 weeks by immunohistochemistry analysis; type: functional, organism-based; in short: as §2
[14] = Toxicity in athymic nude mouse xenografted with human Imatinib-resistant DFSP105 cells assessed as body weight loss at 150 mg/kg,po daily for 5 weeks; type: organism-based; details: in vivo, 840 h; in short: as §1

Chain of Platelet-derived growth factor receptor beta (Homo sapiens) (P09619 whole entry): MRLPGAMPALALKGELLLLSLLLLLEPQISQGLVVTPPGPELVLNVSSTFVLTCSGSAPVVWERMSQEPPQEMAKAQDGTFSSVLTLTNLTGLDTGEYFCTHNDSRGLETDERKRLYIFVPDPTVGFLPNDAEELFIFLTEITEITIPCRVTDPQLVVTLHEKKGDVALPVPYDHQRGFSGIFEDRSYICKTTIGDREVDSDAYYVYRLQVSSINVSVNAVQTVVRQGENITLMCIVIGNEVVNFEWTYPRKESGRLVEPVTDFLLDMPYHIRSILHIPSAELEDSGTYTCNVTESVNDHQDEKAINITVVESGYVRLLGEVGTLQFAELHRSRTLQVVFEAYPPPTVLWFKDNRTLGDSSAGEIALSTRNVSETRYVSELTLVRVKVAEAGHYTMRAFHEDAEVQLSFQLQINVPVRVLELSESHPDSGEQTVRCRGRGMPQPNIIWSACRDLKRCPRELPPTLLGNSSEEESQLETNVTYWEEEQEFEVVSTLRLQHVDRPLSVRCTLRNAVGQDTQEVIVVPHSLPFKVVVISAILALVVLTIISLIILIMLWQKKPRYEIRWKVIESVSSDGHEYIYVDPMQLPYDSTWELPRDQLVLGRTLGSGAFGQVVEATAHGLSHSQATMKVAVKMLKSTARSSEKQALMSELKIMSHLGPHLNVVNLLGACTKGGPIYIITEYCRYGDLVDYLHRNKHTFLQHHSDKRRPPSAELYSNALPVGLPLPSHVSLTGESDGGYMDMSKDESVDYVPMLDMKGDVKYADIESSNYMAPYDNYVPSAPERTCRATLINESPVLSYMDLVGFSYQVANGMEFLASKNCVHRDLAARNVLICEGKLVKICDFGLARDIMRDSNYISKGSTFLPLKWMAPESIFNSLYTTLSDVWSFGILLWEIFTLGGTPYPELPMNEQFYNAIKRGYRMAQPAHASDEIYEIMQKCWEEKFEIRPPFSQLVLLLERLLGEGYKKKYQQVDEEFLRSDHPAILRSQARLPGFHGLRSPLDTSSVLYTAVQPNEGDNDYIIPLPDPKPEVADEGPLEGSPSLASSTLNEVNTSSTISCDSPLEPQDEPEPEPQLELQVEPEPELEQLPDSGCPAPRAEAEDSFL

| SMILES | GI50 [1] [nM] | inhibition [5] | inhibition [6] | inhibition [7] | inhibition [8] | Activity [9] | further results |
| --- | --- | --- | --- | --- | --- | --- | --- |
| CO[C@H]1C[C@@H]2CC[C@@H](C)[C@@](O)(O2)C(=O)C(=O)N2CCCC[C@H]2C(=O)O[C@H]([C@H](C)C[C@@H]2CC[C@@H](OCCO)[C@H](OC)C2)CC(=O)[C@H](C)/C=C(\C)[C@@H](O)[C@@H](OC)C(=O)[C@H](C)C[C@H](C)/C=C/C=C/C=C/1C [EVEROLIMUS] | 5 |  |  |  |  |  |  |
| Cc1ccc(NC(=O)c2ccc(CN3CCN(C)CC3)cc2)cc1Nc1nccc(-c2cccnc2)n1 [IMATINIB] | > 5000 | Active |  |  |  |  | Activity [2]: inactive; Activity [3]: inactive; Activity [4]: Non-Toxic |
| CC(=O)c1c(C)c2cnc(Nc3ccc(N4CCNCC4)cn3)nc2n(C2CCCC2)c1=O [PALBOCICLIB] | 160 |  | Active | Active | Active | Active | Activity [10]: Active; Activity [11]: Active; Activity [12]: Active; Activity [13]: inactive; Activity [14]: Non-Toxic |
| CS(=O)(=O)N1CCN(Cc2cc3nc(-c4cccc5[nH]ncc45)nc(N4CCOCC4)c3s2)CC1 [PICTILISIB] | 1900 |  |  |  |  |  |  |
| CN(C)C(=O)c1cc2cnc(Nc3ccc(N4CCNCC4)cn3)nc2n1C1CCCC1 [RIBOCICLIB] | 276 |  | Active | Active | Active | Active |  |
| CCN(CC)CCNC(=O)c1c(C)[nH]c(/C=C2\C(=O)Nc3ccc(F)cc32)c1C [SUNITINIB] | > 5000 | Active |  |  |  |  |  |
